Activity calls are given as the source filed them. The calls are words filed in the database; no cut-off is given here.
Key:
JC polyomavirus [1] = assay: Antiviral activity against JC polyomavirus Mad1-SVEdelta infected in SVG-A cells assessed as viral infectivity level pre-incubated for 0.5 hrs with 25 uM compound before viral infection for 72 hrs by flow cytometry relative to DMSO control; format: functional
JC polyomavirus [2] = assay: Antiviral activity against JC polyomavirus Mad1-SVEdelta infected in SVG-A cells assessed as reduction in viral infectivity pre-incubated for 0.5 hrs with compound before viral infection for 72 hrs by flow cytometry; format: functional, cell-based
How it was run: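 JCPyV infection of SVG-A cells (1 × 10^5 per well, seeded overnight at 37°C) after 0.5 h pretreatment with compound from 1:2 serial dilutions of a 2500x DMSO stock, final DMSO 0.04%. Virus at MOI 0.25 with compound present for 72 h. Cells fixed in 4% PFA and permeabilized in 1% Triton X-100. Stained with Alexa Fluor-labeled anti-VP1 antibody, infected cells scored by flow cytometry. IC50 from three independent experiments.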

[3] = system: Human papillomavirus type 16; assay: Antiviral activity against HPV16 pseudovirus expressing HcRed reporter infected in HeLa-M cells assessed as reduction in viral infectivity pre-incubated for 0.5 hrs with compound before viral infection for 72 hrs by flow cytometry; format: functional, organism-based; details: Human papillomavirus 16, HeLaM
How it was run: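 HeLa M cells in DMEM with 10% FBS and 10 mM Hepes pH 7.5, pretreated with compound from 1:2 serial dilutions of a 2500x DMSO stock, final DMSO 0.04%. Challenged with HcRed-reporter HPV16 pseudovirus. Cells fixed in 4% PFA and HcRed-positive cells scored by flow cytometry. IC50 from three independent experiments.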

JC polyomavirus [4] = assay: (§1) Inhibition of retrograde transport of JC polyomavirus Mad1-SVEdelta infected in SVG-A cells assessed as reduction in co-localization of viral capsid protein VP1 and ER protein PDI pre-incubated for 0.5 hrs with compound before viral infection for 1 hr followed by incubation with compound at 0.1 mM for 8 hrs by proximity ligation assay; format: functional, cell-based
How it was run: (§2)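 SVG-A cells in MEM with 10% FBS were pretreated 0.5 h, then given JCPyV Mad1-SVEΔ at MOI 100 for 1 h at 37°C. After washing, compound (0.05 or 0.1 mM) or vehicle was re-added for 8 h at 37°C. Cells were fixed (4% PFA), permeabilised (0.5% Triton, 0.5 h) and blocked (5% donkey serum), then stained overnight at 4°C with rabbit anti-VP1 (1:1,000) plus mouse anti-PDI (1:100). Read-out: proximity ligation, confocal maximal z-projections.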

[5] = system: Human papillomavirus type 16; assay: as §1, with “HPV16 pseudovirus expressing HcRed reporter” for “JC polyomavirus Mad1-SVEdelta”, “L1” for “VP1”, “golgi” for “ER”, “TGN46” for “PDI”, “16” for “8”; format: functional, organism-based; details: Human papillomavirus 16
JC polyomavirus [6] = assay: Potency index, ratio of IC50 for Retro-2(cycl) to IC50 for test compound against JC polyomavirus Mad1-SVEdelta infected in SVG-A cells assessed as reduction in viral infectivity pre-incubated for 0.5 hrs with compound before viral infection for 72 hrs by flow cytometry; format: functional
JC polyomavirus [7] = assay: as §1, with “0.05” for “0.1”; format: functional, cell-based; how it was run: as §2
[8] = system: Human papillomavirus type 16; assay: as §1, with “HPV16 pseudovirus expressing HcRed reporter” for “JC polyomavirus Mad1-SVEdelta”, “L1” for “VP1”, “golgi” for “ER”, “TGN46” for “PDI”, “0.05” for “0.1”, “16” for “8”; format: functional, organism-based; details: Human papillomavirus 16

Row | Structure (SMILES) | Activity (JC polyomavirus [1]) [%] | also measured
1 | CCCCNc1ccc2c(c1)C(=O)N(Cc1ccc(F)cc1)C(c1ccc(CC)s1)N2 (configuration not stated) | 71 | –
2 | CCc1ccc(-c2nc3ccccc3c(=O)n2Cc2ccc(F)cc2)s1 | 63.3 | –
3 | CCc1ccc(C2N(Cc3ccc(F)cc3)C(=O)c3ccccc3N2C)s1 (configuration not stated) | 60 | –
4 | CCc1ccc(C2Nc3ccccc3C(=O)N2[C@@H](C)c2ccccc2)s1 (mixture of isomers) | 32.4 | –
5 | CCc1ccc(C2Nc3ccccc3C(=O)N2[C@H](C)c2ccccc2)s1 (mixture of isomers) | 52.7 | –
6 | Cc1ccc(C2Nc3ccccc3C(=O)N2c2ccccc2)s1 (racemic) | 57.5 | IC50 (JC polyomavirus [2]): 54 µM; IC50 [3]: 160 µM; inhibition (JC polyomavirus [4]): Active; inhibition [5]: Active
7 | O=C1c2ccccc2NC(c2cccs2)N1c1ccccc1 (racemic) | 81.1 | –
8 | Cc1ccsc1C1Nc2ccccc2C(=O)N1c1ccccc1 (racemic) | 76.4 | –
9 | Cc1csc(C2Nc3ccccc3C(=O)N2c2ccccc2)c1 (racemic) | 55.6 | –
10 | CCc1ccc(C2Nc3ccccc3C(=O)N2c2ccccc2)s1 (racemic) | 47.8 | –
11 | O=C1c2ccccc2NC(c2ccc[nH]2)N1c1ccccc1 (racemic) | 92.4 | –
12 | O=C1c2ccccc2NC(c2ccco2)N1c1ccccc1 (racemic) | 69.9 | –
13 | Cc1ccc(C2Nc3ccccc3C(=O)N2c2ccccc2)o1 (racemic) | 64.4 | –
14 | O=C1c2ccccc2NC(c2cc3ccccc3s2)N1c1ccccc1 (racemic) | 95.3 | –
15 | CCc1ccc(C2NC(=O)c3ccccc3N2)s1 (racemic) | 41.4 | –
16 | CCCN1C(=O)c2ccccc2NC1c1ccc(CC)s1 (racemic) | 76.4 | –
17 | CCc1ccc(C2Nc3ccccc3C(=O)N2C(C)C)s1 (racemic) | 69.9 | –
18 | CCCCN1C(=O)c2ccccc2NC1c1ccc(CC)s1 (racemic) | 42.4 | –
19 | CCc1ccc(C2Nc3ccccc3C(=O)N2C2CCCCC2)s1 (racemic) | 45.7 | –

Row | Structure (SMILES) | Activity (JC polyomavirus [1]) [%] | also measured
20 | CCc1ccc(C2Nc3ccccc3C(=O)N2Cc2ccccc2)s1 (racemic) | 13.3 | –
21 | CCc1ccc(C2Nc3ccccc3C(=O)N2CCc2ccccc2)s1 (racemic) | 50.4 | –
22 | CCc1ccc(C2Nc3ccccc3C(=O)N2Cc2cccc3ccccc23)s1 (racemic) | 14.5 | –
23 | CCc1ccc(C2Nc3ccccc3C(=O)N2Cc2ccc(OC)cc2)s1 (racemic) | 21.2 | –
24 | CCc1ccc(C2Nc3ccccc3C(=O)N2Cc2cccc(OC)c2)s1 (racemic) | 27.5 | –
25 | CCc1ccc(C2Nc3ccccc3C(=O)N2Cc2ccccc2OC)s1 (racemic) | 13.7 | –
26 | CCc1ccc(C2Nc3ccccc3C(=O)N2Cc2ccc(OC)cc2OC)s1 (racemic) | 16.4 | –
27 | CCc1ccc(C2Nc3ccccc3C(=O)N2Cc2ccc(F)cc2)s1 (racemic) | 7.62 | –
28 | CCc1ccc(C2Nc3ccccc3C(=O)N2Cc2cccc(F)c2)s1 (racemic) | 14 | –
29 | CCc1ccc(C2Nc3ccccc3C(=O)N2Cc2ccc([N+](=O)[O-])cc2)s1 (racemic) | 30.6 | –
30 | CCc1ccc(C2Nc3ccccc3C(=O)N2Cc2cccc([N+](=O)[O-])c2)s1 (racemic) | 44.5 | –
31 | CCc1ccc(C2Nc3cccc(C)c3C(=O)N2Cc2ccc(F)cc2)s1 (racemic) | 10.2 | –
32 | CCc1ccc(C2Nc3ccc(C)cc3C(=O)N2Cc2ccc(F)cc2)s1 (racemic) | 8.34 | –
33 | CCc1ccc(C2Nc3cc(C)ccc3C(=O)N2Cc2ccc(F)cc2)s1 (racemic) | 67.1 | –
34 | CCc1ccc(C2Nc3c(C)cccc3C(=O)N2Cc2ccc(F)cc2)s1 (racemic) | 44.5 | –
35 | CCc1ccc(C2Nc3ccc(Cl)cc3C(=O)N2Cc2ccc(F)cc2)s1 (racemic) | 13.7 | –
36 | CCc1ccc(C2Nc3cc(Cl)ccc3C(=O)N2Cc2ccc(F)cc2)s1 (racemic) | 21.3 | –
37 | CCc1ccc(C2Nc3ccc(F)cc3C(=O)N2Cc2ccc(F)cc2)s1 (racemic) | 4.45 | IC50 (JC polyomavirus [2]): 8.1 µM; IC50 [3]: 24 µM; Ratio IC50 (JC polyomavirus [6]): 6.7; inhibition (JC polyomavirus [7]): Active; inhibition [8]: Active
38 | CCc1ccc(C2Nc3cc(F)ccc3C(=O)N2Cc2ccc(F)cc2)s1 (racemic) | 8.82 | –
